Measured values taken from ChEMBL document CHEMBL5032492, “Aminoalkoxycarbonyloxymethyl Ether Prodrugs with a pH-Triggered Release Mechanism: A Case Study Improving the Solubility, Bioavailability, and Efficacy of Antimalarial 4(1H)-Quinolones with Single Dose Cures” (J Med Chem, 2021).
In brackets after ≈: the same amount, converted by molar mass. Activity calls are given as the source filed them. The rule behind the calls is not given here.

Experiments:
[1] = Cmax in BALB/c mouse at 3 mg/kg, po; assay type: ADME, organism-based; design: route oral, dose 3 mg/kg; details: in vivo
In short: (§1)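 Single oral dose in mice, formulated in 0.5% aqueous HEC; doses of 3, 10 or 50 mg/kg. The parent 4(1H)-quinolone was quantified in plasma over time after dosing, with a lower limit of quantification of 1 nM. PK parameters were derived from the plasma concentration profiles.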

[2] = Volume of distribution in BALB/c mouse at 3 mg/kg, po; assay type: ADME, organism-based; details: in vivo; in short: as §1
[3] = Tmax in BALB/c mouse at 3 mg/kg, po; assay type: ADME, organism-based; details: in vivo; in short: as §1
[4] = Tmax in BALB/c mouse at 10 mg/kg, po; assay type: ADME, organism-based; details: in vivo; in short: as §1
[5] = Clearance in BALB/c mouse at 10 mg/kg, po; assay type: ADME, organism-based; details: in vivo; in short: as §1
[6] = Cmax in BALB/c mouse at 10 mg/kg, po; assay type: ADME, organism-based; design: route oral, dose 10 mg/kg; details: in vivo; in short: as §1
[7] = Clearance in BALB/c mouse at 3 mg/kg, po; assay type: ADME, organism-based; details: in vivo; in short: as §1
[8] = tested on: Plasmodium berghei; experiment: (§2) In vivo antimalarial activity against blood stage Plasmodium berghei transfected with GFP infected in BALB/c mouse assessed as supression of parasitemia at 10 mg/kg, po administered as single dose on 3 days post infection and measured on day 6 by Giemsa staining based flow cytometric analysis relative to control; assay type: functional
In short: (§3)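 Female BALB/c mice, 4–6 weeks old, five per dose group, were infected intraperitoneally with 2 × 10^6 P. berghei-GFP-infected red cells. Each received one oral dose on day 3 PI in 0.5% aqueous HEC; doses ranged 0.01–10 mg/kg. Parasitemia was measured from tail blood by flow cytometry and Giemsa smears. Percent suppression on day 6 PI was calculated versus untreated infected controls, with Welch-corrected unpaired t test.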

[9] = Apparent half life in BALB/c mouse at 3 mg/kg, po; assay type: ADME, organism-based; details: in vivo, read-out: t1/2(app) (converted); in short: as §1
[10] = AUC (0 to 24 hrs) in BALB/c mouse at 3 mg/kg, po; assay type: ADME, organism-based; design: time < 24 hr, route oral, dose 3 mg/kg; details: in vivo; in short: as §1
[11] = AUC (0 to 24 hrs) in BALB/c mouse at 10 mg/kg, po; assay type: ADME, organism-based; design: time < 24 hr, route oral, dose 10 mg/kg; details: in vivo; in short: as §1
[12] = Volume of distribution in BALB/c mouse at 10 mg/kg, po; assay type: ADME, organism-based; details: in vivo; in short: as §1
[13] = Apparent half life in BALB/c mouse at 10 mg/kg, po; assay type: ADME, organism-based; details: in vivo, read-out: t1/2(app) (converted); in short: as §1
[14] = Clearance in BALB/c mouse at 50 mg/kg, po; assay type: ADME, organism-based; details: in vivo; in short: as §1
[15] = tested on: Plasmodium berghei; experiment: as §2, with “at 50” for “at 10”, “administered once daily starting from day” for “administered as single dose on”, “3 to 5” for “3 days”, “measured at” for “measured on”; assay type: functional
In short: (§4)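 Female BALB/c mice, 4–6 weeks old, five per group, were infected intraperitoneally with 2 × 10^6 P. berghei-GFP-infected red cells. Oral doses of 10 or 50 mg/kg in 0.5% aqueous HEC were given once daily on days 3–5 PI; prodrugs were suspended about 1 min before dosing. Parasitemia was measured by flow cytometry and Giemsa smears. Day-6 percent suppression was calculated versus untreated controls, with Welch-corrected t test.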

[16] = AUC (0 to 24 hrs) in BALB/c mouse at 50 mg/kg, po; assay type: ADME, organism-based; design: time < 24 hr, route oral, dose 50 mg/kg; details: in vivo; in short: as §1
[17] = Tmax in BALB/c mouse at 50 mg/kg, po; assay type: ADME, organism-based; details: in vivo; in short: as §1
[18] = Solubility of the compound in 0.5% hydroxyethylcellulose
[19] = tested on: Plasmodium berghei; experiment: as §2, with “administered once daily starting from day” for “administered as single dose on”, “3 to 5” for “3 days”, “measured at” for “measured on”; assay type: functional; in short: as §4
[20] = Volume of distribution in BALB/c mouse at 50 mg/kg, po; assay type: ADME, organism-based; details: in vivo; in short: as §1
[21] = Apparent half life in BALB/c mouse at 50 mg/kg, po; assay type: ADME, organism-based; details: in vivo, read-out: t1/2(app) (converted); in short: as §1
[22] = Cmax in BALB/c mouse at 50 mg/kg, po; assay type: ADME, organism-based; design: route oral, dose 50 mg/kg; details: in vivo; in short: as §1
[23] = tested on: Plasmodium falciparum; experiment: (§5) Antimalarial activity against chloroquine, pyrimethamine, mefloquine and atovaquone- resistant Plasmodium falciparum TM90-C2B infected in human erythrocytes assessed as reduction in parasite growth incubated for 48 hrs followed by addition of [3H]-hypoxanthine and measured after 24 hrs by Topcount liquid scintillation counting method; assay type: functional, organism-based; details: Erythrocyte
[24] = Toxicity in BALB/c mouse infected with blood stage Plasmodium berghei assessed as weight loss at up to at 50 mg/kg, po administered once daily starting from day 3 to 5 post infection and measured on day 6; assay type: organism-based; details: in vivo
In short: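 P. berghei-infected BALB/c mice were dosed orally once daily on days 3–5 PI in 0.5% aqueous HEC, at doses up to 50 mg/kg. Body weight of treated animals was monitored for loss.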

[25] = Aqueous solubility of compound at pH 2.4; details: buffer
[26] = tested on: Plasmodium falciparum; experiment: as §5, with “chloroquine” for “chloroquine, pyrimethamine, mefloquine”, “pyrimethamine” for “atovaquone-”, “W2” for “TM90-C2B”; assay type: functional, organism-based; details: W2, Erythrocyte
[27] = Aqueous solubility of compound at pH 7.4; assay type: physicochemical; details: buffer
[28] = tested on: Plasmodium berghei; experiment: as §2, with “thrice daily started from” for “as single dose on”; assay type: functional; details: time 3 day
[29] = tested on: Plasmodium berghei; experiment: In vivo antimalarial activity against Plasmodium berghei at 20 mg/kg, po administered as single dose in presence of ferroquine; assay type: functional, organism-based
[30] = tested on: Plasmodium berghei; experiment: as §2, with “0.03” for “10”; assay type: functional; details: time 3 day; in short: as §3
[31] = tested on: Plasmodium berghei; experiment: as §2, with “3” for “10”; assay type: functional; details: time 3 day; in short: as §3
[32] = tested on: Plasmodium berghei; experiment: as §2, with “1” for “10”, “13” for “6”; assay type: functional; details: time 10 day
In short: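 Female BALB/c mice, five per group, were infected with P. berghei-GFP-infected erythrocytes intraperitoneally. Each received a single oral dose of 1 mg/kg in 0.5% aqueous HEC on day 3 PI. Tail-blood parasitemia was followed by flow cytometry and Giemsa smears at 3-day intervals through day 30. Suppression on day 13 PI was calculated relative to untreated infected controls.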

[33] = tested on: Plasmodium berghei; experiment: as §2, with “0.1” for “10”; assay type: functional; details: time 3 day; in short: as §3
[34] = tested on: Plasmodium berghei; experiment: as §2, with “1” for “10”; assay type: functional; details: time 3 day; in short: as §3
[35] = Toxicity in BALB/c mouse infected with blood stage Plasmodium berghei assessed as death at 1 mg/kg, po administered as single dose starting from day 3 post infection and measured on day 13; assay type: organism-based; details: in vivo, 240 h, time 10 day
In short: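 Female BALB/c mice (4–6 weeks, about 18 g), five per group, infected intraperitoneally with P. berghei (GFP)-parasitized erythrocytes. Given one oral dose on day 3 PI in 0.5% aqueous HEC, freshly solubilized about 1 min before dosing. Tail-vein parasitemia read by flow cytometry and Giemsa smears every third day through day 30. Untreated animals served as controls.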

[36] = tested on: Plasmodium berghei; experiment: as §2, with “0.01” for “10”; assay type: functional; details: time 3 day; in short: as §3
[37] = tested on: Plasmodium berghei; experiment: as §2, with “0.3” for “10”; assay type: functional; details: time 3 day; in short: as §3

COc1cc2[nH]c(C)c(-c3ccc(Oc4ccc(OC(F)(F)F)cc4)cc3F)c(=O)c2cc1Cl
Cmax [1]: 310 nM
Vd [2]: 19.6 L/kg
Tmax [3]: 4 h
Tmax [4]: 8 h
clearance [5]: 34.9 mL/min/kg
Cmax [6]: 460 nM
clearance [7]: 26.6 mL/min/kg
Activity ([8]; time 3 day): <1%
Activity ([8]; time 3.0 day): inactive
half-life [9]: 8.5 h
AUC [10]: 228 µmol·min/L
AUC [11]: 580 µmol·min/L
Vd [12]: 44 L/kg
half-life [13]: 14.5 h

CNCCOC(=O)OCOc1c(-c2ccc(C(F)(F)F)cc2)c(C)nc2cc(OC)c(Cl)cc12.Cl
clearance [14]: 11.6 mL/min/kg
Activity [15]: 96%
AUC [16]: 8031 µmol·min/L
Tmax [17]: 4 h
solubility [18]: > 5600 µM
Activity [19]: 75%
Vd [20]: 7.8 L/kg
half-life [21]: 7.7 h
Cmax [22]: 12000 nM

O=C1C(O)=C([C@H]2CC[C@H](c3ccc(Cl)cc3)CC2)C(=O)c2ccccc21 [ATOVAQUONE]
EC50 [23]: 18200 nM

CNCCCOC(=O)OCOc1c(-c2ccc(C(F)(F)F)cc2)c(C)nc2cc(OC)c(Cl)cc12.Cl
clearance [14]: 7.8 mL/min/kg
Activity [15]: 96%
AUC [16]: 11664 µmol·min/L
Activity [24]: Non-Toxic
solubility [18]: > 5500 µM
Activity [19]: 82%
solubility [25]: 600 µM

COc1cc2[nH]c(C)c(-c3ccccc3C)c(=O)c2cc1Cl
Activity [15]: 28%
EC50 [26]: 21.9 nM
Activity [24]: Non-Toxic
Activity [19]: 29%
EC50 [23]: 38 nM
solubility [25]: 6.9 µM (≈ 2.17 µg/mL)

CNCCCOC(=O)OCOc1c(-c2ccccc2C)c(C)nc2cc(OC)c(Cl)cc12.Cl
Activity [15]: 72%
EC50 [26]: 269 nM
Activity [24]: Non-Toxic
solubility [18]: > 20000 µM
Activity [19]: 52%
EC50 [23]: 170 nM
solubility [25]: > 100 µM

CCOC(=O)Oc1c(-c2ccccc2C)c(C)nc2cc(OC)c(Cl)cc12
EC50 [26]: 170 nM
solubility [27]: < 1 µM
EC50 [23]: 126 nM

CNCCOC(=O)OCOc1c(-c2ccccc2C)c(C)nc2cc(OC)c(Cl)cc12.Cl
Activity [15]: 46%
EC50 [26]: 219 nM
solubility [18]: > 21000 µM
Activity [19]: 71%
EC50 [23]: 107 nM
solubility [25]: > 100 µM

NC(=O)N1c2ccccc2C=Cc2ccccc21 [CARBAMAZEPINE]
solubility [27]: 95 µM (≈ 22.4 µg/mL)
solubility [25]: 100 µM (≈ 23.6 µg/mL)

CCC(=O)Oc1c(-c2ccccc2C)c(C)nc2cc(OC)c(Cl)cc12
EC50 [26]: 63.1 nM
EC50 [23]: 63.1 nM

COc1cc2nc(C)c(-c3ccccc3C)c(OC(=O)N3CCCC3)c2cc1Cl
EC50 [26]: > 2290 nM
EC50 [23]: > 3550 nM

CN1CCCOC1=O
EC50 [26]: > 8320 nM

CCCSc1ccc2nc(NC(=O)OC)[nH]c2c1 [ALBENDAZOLE]
solubility [27]: 6.1 µM (≈ 1.62 µg/mL)
solubility [25]: 100 µM (≈ 26.5 µg/mL)

CCN(CC)Cc1cc(Nc2ccnc3cc(Cl)ccc23)ccc1O [AMODIAQUINE]
Activity [28]: >99%
Activity [19]: >99%

CCN(CC)C(=O)Oc1c(-c2ccccc2C)c(C)nc2cc(OC)c(Cl)cc12
EC50 [26]: > 2290 nM
solubility [27]: < 1 µM
EC50 [23]: > 3550 nM

c1cc([C@H]2CC[C@]3(CC2)OOC2(O3)C3CC4CC(C3)CC2C4)ccc1OCCN1CCOCC1 (stereo partly drawn)
Activity [29]: Active

CNCCCOC(=O)OCOc1c(-c2ccc(Oc3ccc(OC(F)(F)F)cc3)cc2F)c(C)nc2cc(OC)c(Cl)cc12.Cl
Activity [30]: <1%
Activity [31]: >99%
Activity [32]: 90%
Activity [33]: <1%
Activity [34]: 97%
Activity [35]: Non-Toxic
clearance [5]: 1.4 mL/min/kg
clearance [7]: 0.9 mL/min/kg
Activity ([8]; time 3 day): >99%
solubility [18]: > 5500 µM
AUC [10]: 4818 µmol·min/L
Activity [36]: <1%
AUC [11]: 10269 µmol·min/L
Activity [37]: 57%

COc1cc2[nH]c(C)c(-c3ccc(C(F)(F)F)cc3)c(=O)c2cc1Cl
clearance [14]: 610 mL/min/kg
Activity [15]: 10%
AUC [16]: 222 µmol·min/L
Activity [24]: Non-Toxic
Activity [19]: 11%
solubility [25]: < 1 µM
